Assay results from ChEMBL document CHEMBL1121917, “Structure--activity relationships in a broad-spectrum anthelmintic series. Acid chloride phenylhydrazones. 1. Aryl substitutions and chloride variations” (1981).

Assays:
[1] = test system: Ovis aries; test: Percent reduction in Haemonchus eggs per gram, after treatment with 400 mg/kg dose of compound perorally in sheep; assay type: functional, Egg; conditions: route oral
Procedure, shortened: (§1)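 Naturally parasitized lambs were dosed orally at the stated mg/kg. Dosing was either as a suspension of finely ground compound by stomach tube, or as ground compound weighed into gelatin capsules and given by balling gun. Activity was scored by the clinical test method: the decrease in posttreatment helminth eggs per gram.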

[2] = test system: Ovis aries; test: Percent reduction in Trichuris eggs per gram, after treatment with 300 mg/kg dose of compound perorally in sheep; assay type: functional, Egg; conditions: route oral
[3] = test system: Ovis aries; test: Percent reduction in Oesophagostomum eggs per gram, after treatment with 400 mg/kg dose of compound perorally in sheep; assay type: functional, Egg; conditions: route oral; procedure, shortened: as §1
[4] = species on record: Canis familiaris; test: percent reduction in Uncinaria eggs per gram, after oral treatment of 100 mg/dog dose of compound in a single treatment; assay type: functional, Canis lupus familiaris, Egg
[5] = test system: Ovis aries; test: Percent reduction in Ostertagia eggs per gram, after treatment with 100 mg/kg dose of compound perorally in sheep; assay type: functional, Egg; conditions: route oral; procedure, shortened: as §1
[6] = species on record: Canis familiaris; test: percent reduction in Uncinaria eggs per gram, after oral treatment of 150 mg/dog dose of compound in a single treatment; assay type: functional, Canis lupus familiaris, Egg
[7] = test system: Ovis aries; test: Percent reduction in Haemonchus eggs per gram, after treatment with 300 mg/kg dose of compound perorally in sheep; assay type: functional, Egg; conditions: route oral; procedure, shortened: as §1
[8] = test system: Ovis aries; test: Percent reduction in Strongyloides eggs per gram, after treatment with 100 mg/kg dose of compound perorally in sheep; assay type: functional, Egg; conditions: route oral
Procedure, shortened: (§2)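 Naturally parasitized lambs, dosed orally either with a suspension by stomach tube or with finely ground compound in gelatin capsules by balling gun. Activity was scored by the clinical test method, meaning a significant fall in helminth egg counts after treatment.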

[9] = test system: Ovis aries; test: Percent reduction in Trichostrongylus eggs per gram, after treatment with 400 mg/kg dose of compound perorally in sheep; assay type: functional, Egg; conditions: route oral; procedure, shortened: as §2
[10] = test system: Ovis aries; test: Percent reduction in Trichuris eggs per gram, after treatment with 400 mg/kg dose of compound perorally in sheep; assay type: functional, Egg; conditions: route oral; procedure, shortened: as §2
[11] = test system: Ovis aries; test: Percent reduction in Trichostrongylus eggs per gram, after treatment with 100 mg/kg dose of compound perorally in sheep; assay type: functional, Egg; conditions: route oral; procedure, shortened: as §2
[12] = test system: Ovis aries; test: Percent reduction in Oesophagostomum eggs per gram, after treatment with 100 mg/kg dose of compound perorally in sheep; assay type: functional, Egg; conditions: route oral; procedure, shortened: as §1
[13] = species on record: Canis familiaris; test: percent reduction in Ancylostoma eggs per gram, after oral treatment of 100 mg/dog dose of compound in a single treatment; assay type: functional, Canis lupus familiaris, Egg
Procedure, shortened: (§3)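 Dogs naturally infected with Toxascaris leonina were experimentally infected with mixed Ancylostoma caninum and Uncinaria stenocephala larvae. Finely ground compound was given orally in gelatin capsules. Three egg count determinations were made before and three after treatment in each experiment.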

[14] = species on record: Canis familiaris; test: percent reduction in Ancylostoma eggs per gram, after oral treatment of 50 mg/dog dose of compound in a single treatment; assay type: functional, Canis lupus familiaris, Egg
[15] = test system: Ovis aries; test: Percent reduction in Haemonchus eggs per gram, after treatment with 100 mg/kg dose of compound perorally in sheep; assay type: functional, Egg; conditions: route oral
Procedure, shortened: (§4)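 Naturally parasitized lambs received compound orally, either as the aqueous suspension by stomach tube or as finely ground powder in gelatin capsules by balling gun. Activity was judged by the clinical test method, as a significant decrease in posttreatment helminth egg counts.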

[16] = test system: Ovis aries; test: Percent reduction in Nematodirus eggs per gram, after treatment with 400 mg/kg dose of compound perorally in sheep; assay type: functional, Egg; conditions: route oral; procedure, shortened: as §1
[17] = species on record: Canis familiaris; test: percent reduction in Ancylostoma eggs per gram, after oral treatment of 150 mg/dog dose of compound in a single treatment; assay type: functional, Canis lupus familiaris, Egg
[18] = test system: Ovis aries; test: Percent reduction in Strongyloides eggs per gram, after treatment with 400 mg/kg dose of compound perorally in sheep; assay type: functional, Egg; conditions: route oral; procedure, shortened: as §2
[19] = species on record: Mus musculus; test: Percent clearance of Nematospiroides dubius from mouse after oral treatment of 1.875 mg/mouse/day; assay type: functional
Procedure, shortened: (§5)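 Mice naturally carrying Syphacia obvelata were experimentally infected with Nematospiroides dubius and Hymenolepis nana, then grouped after a 2-week prepatency. Finely ground compound was suspended in aqueous 0.10% carboxymethylcellulose, 0.04% polysorbate 80 and 0.0042% polyparaben, and 0.1 mL was given orally by cannula once daily for 4 days to five mice. Necropsy followed 2 days later, scoring presence or absence of each parasite. Control clearance was subtracted from the treated clearance.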

[20] = test system: Ovis aries; test: Percent reduction in Nematodirus eggs per gram, after treatment with 300 mg/kg dose of compound perorally in sheep; assay type: functional, Egg; conditions: route oral; procedure, shortened: as §1
[21] = test system: Ovis aries; test: Percent reduction in Ostertagia eggs per gram, after treatment with 400 mg/kg dose of compound perorally in sheep; assay type: functional, Egg; conditions: route oral; procedure, shortened: as §2
[22] = test system: Ovis aries; test: Percent reduction in Moniezia eggs per gram, after treatment with 400 mg/kg dose of compound perorally in sheep; assay type: functional, Egg; conditions: route oral; procedure, shortened: as §1
[23] = species on record: Canis familiaris; test: percent reduction in Uncinaria eggs per gram, after oral treatment of 50 mg/dog dose of compound in a single treatment; assay type: functional, Canis lupus familiaris, Egg; procedure, shortened: as §3
[24] = test system: Ovis aries; test: Percent reduction in Cooperia eggs per gram, after treatment with 400 mg/kg dose of compound perorally in sheep; assay type: functional, Egg; conditions: route oral; procedure, shortened: as §4
[25] = species on record: Canis familiaris; test: percent reduction in Toxascaris eggs per gram, after oral treatment of 50 mg/dog dose of compound in a single treatment; assay type: functional, Canis lupus familiaris, Egg; procedure, shortened: as §3
[26] = species on record: Canis familiaris; test: percent reduction in Toxascaris eggs per gram, after oral treatment of 150 mg/dog dose of compound in a single treatment; assay type: functional, Canis lupus familiaris, Egg
[27] = test system: Ovis aries; test: Percent reduction in Trichostrongylus eggs per gram, after treatment with 300 mg/kg dose of compound perorally in sheep; assay type: functional, Egg; conditions: route oral
[28] = test system: Ovis aries; test: Percent reduction in Ostertagia eggs per gram, after treatment with 300 mg/kg dose of compound perorally in sheep; assay type: functional, Egg; conditions: route oral; procedure, shortened: as §2
[29] = species on record: Mus musculus; test: Percent clearance of Syphacaia obvelata from mouse after oral treatment of 1.87 mg/mouse/day; assay type: functional; procedure, shortened: as §5
[30] = test system: Ovis aries; test: Percent reduction in Strongyloides eggs per gram, after treatment with 300 mg/kg dose of compound perorally in sheep; assay type: functional, Egg; conditions: route oral; procedure, shortened: as §2
[31] = test system: Ovis aries; test: Percent reduction in Trichuris eggs per gram, after treatment with 100 mg/kg dose of compound perorally in sheep; assay type: functional, Egg; conditions: route oral; procedure, shortened: as §2
[32] = test system: Ovis aries; test: Percent reduction in Nematodirus eggs per gram, after treatment with 100 mg/kg dose of compound perorally in sheep; assay type: functional, Egg; conditions: route oral; procedure, shortened: as §1

Question: `CSc1ccc(/C(Cl)=N/Nc2ccccc2)cc1` was tested. Which Reduction [1] did it give?
Answer: Its Reduction is 100%.

Question: And the Reduction [2]?
Answer: Its Reduction is 73%.

Question: What about the Reduction [3] of the same compound?
Answer: The Reduction was 100%.

Question: What about the Reduction [4] of the same compound?
Answer: The Reduction was 99%.

Question: And the Reduction [5]?
Answer: Its Reduction is 98%.

Question: What about the Reduction [6] of the same compound?
Answer: The Reduction was 91%.

Question: And the Reduction [7]?
Answer: The Reduction was 100%.

Question: What about the Reduction [8] of the same compound?
Answer: The Reduction was 100%.

Question: What about the Reduction [9] of the same compound?
Answer: The Reduction was 100%.

Question: What about the Reduction [10] of the same compound?
Answer: Its Reduction is 38%.

Question: What about the Reduction [11] of the same compound?
Answer: Its Reduction is 98%.

Question: What about the Reduction [12] of the same compound?
Answer: Its Reduction is 100%.

Question: What about the Reduction [13] of the same compound?
Answer: The Reduction was 94%.

Question: What about the Reduction [14] of the same compound?
Answer: Its Reduction is 91%.

Question: And the Reduction [15]?
Answer: The Reduction was 98%.

Question: What about the Reduction [16] of the same compound?
Answer: Its Reduction is 100%.

Question: And the Reduction [17]?
Answer: The Reduction was 84%.

Question: What about the Reduction [18] of the same compound?
Answer: The Reduction was 100%.

Question: What about the Parasite_Clearance [19] of the same compound?
Answer: The Parasite_Clearance was 100%.

Question: What about the Reduction [20] of the same compound?
Answer: The Reduction was 100%.

Question: What about the Reduction [21] of the same compound?
Answer: The Reduction was 100%.

Question: And the Reduction [22]?
Answer: Its Reduction is 100%.

Question: And the Reduction [23]?
Answer: The Reduction was 86%.

Question: What about the Reduction [24] of the same compound?
Answer: Its Reduction is 100%.

Question: And the Reduction [25]?
Answer: The Reduction was 69%.

Question: What about the Reduction [26] of the same compound?
Answer: Its Reduction is 100%.

Question: What about the Reduction [27] of the same compound?
Answer: The Reduction was 100%.

Question: And the Reduction [28]?
Answer: Its Reduction is 100%.

Question: And the Parasite_Clearance [29]?
Answer: Its Parasite_Clearance is 100%.

Question: And the Reduction [30]?
Answer: The Reduction was 100%.

Question: What about the Reduction [31] of the same compound?
Answer: The Reduction was 25%.

Question: What about the Reduction [32] of the same compound?
Answer: Its Reduction is 100%.
